Values after ≈ are worked out from the molar mass of the structure shown. Active and inactive are the calls of the source. The calls are words filed in the database; no cut-off is given here.
How the values were obtained:
[1] = Growth inhibition of human HBC4 cells by SRB assay; assay type: functional
Procedure, shortened: (§1)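 Human cancer cell panel; five concentrations from 10^-4 to 10^-8 M; growth measured by sulforhodamine B colorimetric method; GI50, TGI and LC50 derived from computer-analysed dose-response curves.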

[2] = Growth inhibition of human BSY1 cells by SRB assay; assay type: functional, BSY-1; procedure, shortened: as §1
MCF7 = experiment: Growth inhibition of human MCF7 cells by SRB assay; assay type: functional; procedure, shortened: as §1
SF-268 = experiment: Growth inhibition of human SF268 cells by SRB assay; assay type: functional
Procedure, shortened: (§2)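 Cancer cell panel; growth measured by sulforhodamine B colorimetric method across five concentrations from 10^-4 to 10^-8 M; GI50, TGI and LC50 derived from computer-analysed dose-response curves.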

SF-539 = experiment: Growth inhibition of human SF539 cells by SRB assay; assay type: functional; procedure, shortened: as §2
HCC 2998 = experiment: Growth inhibition of human HCC2998 cells by SRB assay; assay type: functional; procedure, shortened: as §1
HCT-15 = experiment: Growth inhibition of human HCT15 cells by SRB assay; assay type: functional; procedure, shortened: as §1
NCI-H460 = experiment: Growth inhibition of human NCI-H460 cells by SRB assay; assay type: functional; procedure, shortened: as §1
DMS-273 = experiment: Growth inhibition of human DMS273 cells by SRB assay; assay type: functional; procedure, shortened: as §1
[3] = Growth inhibition of human DMS144 cells by SRB assay; assay type: functional; procedure, shortened: as §1
LOX IMVI = experiment: Growth inhibition of human LOXIMVI cells by SRB assay; assay type: functional; procedure, shortened: as §1
OVCAR-5 = experiment: Growth inhibition of human OVCAR5 cells by SRB assay; assay type: functional; procedure, shortened: as §1
SK-OV-3 [4] = experiment: Growth inhibition of human SKOV3 cells by SRB assay; assay type: functional; procedure, shortened: as §2
[5] = Growth inhibition of human RXF631L cells by SRB assay; assay type: functional, RXF 631; procedure, shortened: as §2
[6] = Growth inhibition of human MKN1 cells by SRB assay; assay type: functional, MKN-1; procedure, shortened: as §1
MKN-7 = experiment: Growth inhibition of human MKN7 cells by SRB assay; assay type: functional; procedure, shortened: as §1
MKN-28 = experiment: Growth inhibition of human MKN28 cells by SRB assay; assay type: functional; procedure, shortened: as §1
MKN-74 = experiment: Growth inhibition of human MKN74 cells by SRB assay; assay type: functional; procedure, shortened: as §1
PC-3 = experiment: Growth inhibition of human PC3 cells by SRB assay; assay type: functional; procedure, shortened: as §1
[7] = AUC (0 to infinity) in CD1 mouse at 10 mg/kg, ip; assay type: ADME, organism-based; set-up: dose 10 mg/kg, route intraperitoneal, time infinity; conditions: plasma
Procedure, shortened: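 Male CD-1 (Crl.) mice (22-24 g), single 10 mg/kg dose. Prodrug in 9% NaHCO3/water (1 mg/mL) given iv by tail vein or po by gavage after 4 h fast; parent given ip in cremophor/DMSO/saline 20/5/75 (2 mg/mL). Plasma sampled to 27 h, three mice per time point, acetonitrile precipitation, LC-MS/MS (ESI positive); parameters from mean plasma concentrations.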

[8] = biological target: Glutamate decarboxylase (Clostridium perfringens (strain 13 / Type A)) (UniProt Q8XIQ6); experiment: Inhibition of Clostridium perfringens glutamate decarboxylase at 10 uM by enzyme assay
Procedure, shortened: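 Single-concentration screen at 10 μM in a contract enzyme assay panel run under standard protocols. Read-out is percent inhibition of the enzyme.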

SK-OV-3 [9] = experiment: Cell cycle arrest in human SKOV3 cells assessed as increase in accumulation at G2/M phase at 10 uM after 36 hrs by propidium iodide-based flow cytometry; assay type: functional
Procedure, shortened: (§3)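 SKOV-3 cells (DMEM/F-12, 10% fetal calf serum) treated with 10 μM for 6, 12, 24, 36 or 48 h; trypsinized, PBS-washed, fixed in 70% ice-cold ethanol overnight at -20 °C, RNase A treated, propidium iodide stained; DNA content by flow cytometry, phase percentages and hypodiploid fraction scored.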

SK-OV-3 [10] = experiment: Cell cycle arrest in human SKOV3 cells assessed as decrease in accumulation at G0/G1 phase at 10 uM after 36 hrs by propidium iodide-based flow cytometry; assay type: functional; procedure, shortened: as §3
SK-OV-3 [11] = experiment: Induction of mitotic arrest in human SKOV3 cells assessed as increase in cyclin B1 expression at 10 uM after 24 hrs by Western blot; assay type: functional, cell-based
Procedure, shortened: (§4)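 SKOV-3 cells in DMEM/F-12 with 10% fetal calf serum, treated with 10 μM or vehicle (DMSO). Lysates, 50 μg protein, resolved by SDS-PAGE, transferred to PVDF, probed for cyclin B1 or securin with β-actin loading control; ECL detection, bands quantified by phosphorimaging; at least three separate experiments.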

SK-OV-3 [12] = experiment: Induction of mitotic arrest in human SKOV3 cells assessed as increase in securin expression at 10 uM after 24 hrs by Western blot; assay type: functional, cell-based; procedure, shortened: as §4
SK-OV-3 [13] = experiment: Induction of mitotic arrest in human SKOV3 cells assessed as increase in […] upregulation at 10 uM after 24 hrs by SDS-PAGE; assay type: functional, cell-based
Procedure, shortened: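 SKOV-3 cells treated with vehicle (DMSO) or 10 μM for indicated times, or indicated doses for 24 h; whole-cell lysates resolved by SDS-PAGE, blotted and probed with anti-BubR1 mouse mAb; ECL detection.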

[14] = Solubility in water; assay type: physicochemical; conditions: buffer
Rattus norvegicus = organism: Rattus norvegicus; experiment: Displacement of […] from benzodiazepine binding site of rat GABAA receptor at 10 uM radioligand binding assay
Procedure, shortened: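 Radioligand binding screen run by contract lab under standard protocols; rat GABA_A sites; single-point inhibition at 10 μM, with IC50 determined where inhibition was significant.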

[15] = biological target: Cathepsin S (Homo sapiens) (UniProt P25774); experiment: Inhibition of human cathepsin S at 10 uM by enzyme assay
Procedure, shortened: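 Commercial spectrum screen of enzyme assays under standard protocols; percent inhibition tested at 10 μM; IC50 determined for targets showing significant inhibition at that concentration; SEM given where multiple independent determinations.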

[16] = read-out: pLC50 (the source's name) (converted)

Cathepsin S (Homo sapiens), sequence (P25774 115-331 limits assumed): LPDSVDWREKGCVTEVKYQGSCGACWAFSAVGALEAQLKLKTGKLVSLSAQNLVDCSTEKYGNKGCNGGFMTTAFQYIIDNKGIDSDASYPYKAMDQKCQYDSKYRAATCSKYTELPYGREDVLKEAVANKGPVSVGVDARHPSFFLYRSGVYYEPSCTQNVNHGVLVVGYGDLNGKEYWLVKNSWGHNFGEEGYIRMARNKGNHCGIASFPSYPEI

`O=c1cc(-c2ccccc2F)[nH]c2cc3c(cc12)OCO3` showed a GI50 ([1]; HBC4) of 347 nM, a CC50 ([1]; HBC4, read-out: pLC50 (converted)) of over 100000 nM and a TGI ([1]; HBC4, read-out: pTGI) of over 100000 nM. The GI50 ([2]; BSY-1) was 324 nM, the CC50 ([2]; BSY-1, read-out: pLC50 (converted)) was over 100000 nM and the TGI ([2]; BSY-1, read-out: pTGI (converted)) was 13200 nM. For the same compound, the GI50 (MCF7; MCF7) was 158 nM, the CC50 (MCF7; MCF7, read-out: pLC50 (converted)) was over 100000 nM and the TGI (MCF7; MCF7, read-out: pTGI) was over 100000 nM. For the same compound, the GI50 (SF-268; SF-268) was 100 nM, the CC50 (SF-268; SF-268, read-out: pLC50 (converted)) was over 100000 nM and the TGI (SF-268; SF-268, read-out: pTGI) was over 100000 nM. For the same compound, the GI50 (SF-539) was 120 nM, the CC50 (SF-539; [16]) was 89100 nM and the TGI (SF-539; read-out: pTGI (converted)) was 501 nM. It also gave a GI50 (HCC 2998; HCC 2998) of 129 nM, a CC50 (HCC 2998; HCC 2998, read-out: pLC50 (converted)) of over 100000 nM and a TGI (HCC 2998; HCC 2998, read-out: pTGI (converted)) of 1260 nM. The GI50 (HCT-15; HCT-15) was 50.1 nM, the CC50 (HCT-15; HCT-15, read-out: pLC50 (converted)) was over 100000 nM and the TGI (HCT-15; HCT-15, read-out: pTGI) was over 100000 nM. It also gave a GI50 (NCI-H460; NCI-H460, read-out: pGI50 (converted)) of over 100000 nM, a CC50 (NCI-H460; NCI-H460, read-out: pLC50 (converted)) of over 100000 nM and a TGI (NCI-H460; NCI-H460, read-out: pTGI) of over 100000 nM. The GI50 (DMS-273; DMS-273) was 56.2 nM, the CC50 (DMS-273; DMS-273, read-out: pLC50 (converted)) was over 100000 nM and the TGI (DMS-273; DMS-273, read-out: pTGI) was over 100000 nM. It also gave a GI50 ([3]; DMS144) of 53.7 nM, a CC50 ([3]; DMS144, read-out: pLC50 (converted)) of over 100000 nM and a TGI ([3]; DMS144, read-out: pTGI (converted)) of 676 nM. The GI50 (LOX IMVI) was 123 nM, the CC50 (LOX IMVI; read-out: pLC50 (converted)) was over 100000 nM and the TGI (LOX IMVI; read-out: pTGI (converted)) was 676 nM. It also gave a GI50 (OVCAR-5; OVCAR-5) of 813 nM, a CC50 (OVCAR-5; OVCAR-5, read-out: pLC50 (converted)) of over 100000 nM and a TGI (OVCAR-5; OVCAR-5, read-out: pTGI) of over 100000 nM. It also gave a GI50 (SK-OV-3 [4]) of 85.1 nM, a CC50 (SK-OV-3 [4]; [16]) of 63100 nM and a TGI (SK-OV-3 [4]; read-out: pTGI (converted)) of 501 nM. For the same compound, the GI50 ([5]; RXF 631) was 79.4 nM, the CC50 ([5]; RXF 631, read-out: pLC50 (converted)) was over 100000 nM and the TGI ([5]; RXF 631, read-out: pTGI (converted)) was 501 nM. For the same compound, the GI50 ([6]; MKN-1) was 77.6 nM, the CC50 ([6]; MKN-1, read-out: pLC50 (converted)) was over 100000 nM and the TGI ([6]; MKN-1, read-out: pTGI) was over 100000 nM. For the same compound, the GI50 (MKN-7; MKN-7) was 45.7 nM, the CC50 (MKN-7; MKN-7, read-out: pLC50 (converted)) was over 100000 nM and the TGI (MKN-7; MKN-7, read-out: pTGI) was over 100000 nM. The GI50 (MKN-28; MKN-28) was 112 nM, the CC50 (MKN-28; MKN-28, read-out: pLC50 (converted)) was over 100000 nM and the TGI (MKN-28; MKN-28, read-out: pTGI (converted)) was 17800 nM. The GI50 (MKN-74; MKN-74) was 162 nM, the CC50 (MKN-74; MKN-74, read-out: pLC50 (converted)) was over 100000 nM and the TGI (MKN-74; MKN-74, read-out: pTGI (converted)) was 871 nM. The GI50 (PC-3; PC-3) was 75.9 nM, the CC50 (PC-3; PC-3, read-out: pLC50 (converted)) was over 100000 nM and the TGI (PC-3; PC-3, read-out: pTGI) was over 100000 nM. The AUC(0-inf) [7] was 417 ng·h/mL, the inhibition [8] was 66% and the Activity (SK-OV-3 [9]) was “Active”. The Activity (SK-OV-3 [10]) was “Active”, the Activity (SK-OV-3 [11]) was “Active” and the Activity (SK-OV-3 [12]) was “Active”. The Activity (SK-OV-3 [13]) was “Active”, the solubility [14] was 0.013 µg/mL (≈ 0.0459 µM) and the inhibition (Rattus norvegicus) was 83%. The inhibition [15] was 1%.

Reference: ChEMBL document CHEMBL1154907, “Synthesis and preclinical evaluations of 2-(2-fluorophenyl)-6,7-methylenedioxyquinolin-4-one monosodium phosphate (CHM-1-P-Na) as a potent antitumor agent” (J Med Chem, 2010)
